Article PMC6713505 (Science Advances, 2019)

What was measured:
[1] = tested on: FL transporter-1 (Blon_0341–0343); format: cell-based, B. infantis JCM 1222^T; conditions: for change in concentration of each HMO in culture supernatant (consumption): MS554 expressing FL transporter-1, growth on 0.5% (w/v) purified HMO mixture
Summary of the method: (§1)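 The host was B. longum 105-A ΔlnbX ΔgltA carrying pMSK65, which encodes intracellular HMO-degrading exo-glycosidases. It was transformed with the transporter gene cluster or an empty vector. Cultures grew anaerobically at 37°C in MRS-CS with 0.5% (w/v) purified HMO mixture, Lac, 2′-FL, 3-FL, LDFT or LNFP I. OD600 was followed in technical duplicates. Supernatant HMOs were fluorescence-labelled and measured by HPLC against a maltoheptaose internal standard, in technical triplicates; means ± SD.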

[2] = tested on: FL transporter-2 (Blon_2202–2204); format: cell-based, B. infantis JCM 1222^T; conditions: for change in concentration of each HMO in culture supernatant (consumption): MS554 expressing FL transporter-2, growth on 0.5% (w/v) purified HMO mixture
Summary of the method: as §1

B. infantis JCM 1222^T = format: cell-based; conditions: 0.5% (w/v) sugar
Summary of the method: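 B. infantis JCM 1222T wild type and FL transporter mutants were grown anaerobically at 37°C in MRS-CS broth (0.34% w/v sodium ascorbate, 0.02% w/v cysteine-HCl). Each broth carried 0.5% (w/v) of Gal, 2′-FL, 3-FL, LDFT, LNFP I or purified HMO mixture. The HMO mixture was purified from pooled breast milk and contained 2% (w/w) Lac impurity. Growth was followed over time in biological duplicates, reported as means ± SD.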

| Compound | change in concentration of each HMO in culture supernatant (consumption) [1] | change in concentration of each HMO in culture supernatant (consumption) [2] | growth of WT and the four mutants of B. infantis (B. infantis JCM 1222^T) | growth on sugar as carbon source ([1]; MS554 expressing FL transporter-1, 0.5% (w/v) sugar, OD600) | growth on sugar as carbon source ([2]; MS554 expressing FL transporter-2, 0.5% (w/v) sugar, OD600) |
| --- | --- | --- | --- | --- | --- |
| lacto-N-difucohexaose (LNDFH) I [LNDFH I] | invariant | invariant | – | – | – |
| CC(=O)N[C@H]1[C@H](O[C@H]2[C@@H](O)[C@@H](CO)O[C@@H](O[C@H]3[C@H](O)[C@@H](O)C(O)O[C@@H]3CO)[C@@H]2O)O[C@H](CO)[C@@H](O)[C@@H]1O[C@@H]1O[C@H](CO)[C@H](O)[C@H](O)[C@H]1O (some centres unmarked) [LNT, lacto-N-tetraose] | invariant | invariant | – | – | – |
| CC(=O)N[C@H]1[C@H](O[C@H]2[C@@H](O)[C@@H](CO)O[C@@H](O[C@@H]([C@H](O[C@@H]3O[C@@H](C)[C@@H](O)[C@@H](O)[C@@H]3O)[C@@H](O)C=O)[C@H](O)CO)[C@@H]2O)O[C@H](CO)[C@@H](O[C@@H]2O[C@@H](C)[C@@H](O)[C@@H](O)[C@@H]2O)[C@@H]1O[C@@H]1O[C@H](CO)[C@H](O)[C@H](O)[C@H]1O [LNDFH II] | invariant | invariant | – | – | – |
| O=C[C@H](O)[C@@H](O)[C@@H](O)[C@H](O)CO [Gal, galactose] | – | – | grew at similar rates | – | – |
| OC[C@H]1O[C@@H](O[C@H]2[C@H](O)[C@@H](O)C(O)O[C@@H]2CO)[C@H](O)[C@@H](O)[C@H]1O (mixture of isomers) [Lac, lactose] | – | – | – | indistinguishable from the control strain | indistinguishable from the control strain |
| CC(=O)N[C@H]1[C@H](O[C@H]2[C@@H](O)[C@@H](CO)O[C@@H](O[C@H]3[C@H](O)[C@@H](O)C(O)O[C@@H]3CO)[C@@H]2O)O[C@H](CO)[C@@H](O[C@@H]2O[C@H](CO)[C@H](O)[C@H](O)[C@H]2O)[C@@H]1O (mixture of isomers) [LNnT, lacto-N-neotetraose] | invariant | invariant | – | – | – |
